In ChEMBL document CHEMBL5230161, “Exploring structural effects in a new class of NRF2 inhibitors” (RSC Med Chem, 2023):
Converted amounts (≈) assume the structure as drawn. The source made the active and inactive calls. No cut-off for these calls is given here.

Assays:
MCF7 [1] = test: Inhibition of NRF2/ARE (unknown origin) transfected in human MCF7 cells assessed as cellular activity preincubated with compound for 1 hrs followed by tBHQ addition and measured after 24 hrs by steady-glo luciferase assay relative to control; type: cell-based; design: concentration or dose not given beside the values; details: time 25.0 hrs, dose or concentration not given here
[2] = molecular target: T1, Nuclear factor erythroid 2-related factor 2 (Homo sapiens) (UniProt Q16236); test: Activation of Nrf2 (unknown origin) assessed as cellular activity; design: concentration or dose not given beside the values; details: filed as activator
T1 sequence (whole entry): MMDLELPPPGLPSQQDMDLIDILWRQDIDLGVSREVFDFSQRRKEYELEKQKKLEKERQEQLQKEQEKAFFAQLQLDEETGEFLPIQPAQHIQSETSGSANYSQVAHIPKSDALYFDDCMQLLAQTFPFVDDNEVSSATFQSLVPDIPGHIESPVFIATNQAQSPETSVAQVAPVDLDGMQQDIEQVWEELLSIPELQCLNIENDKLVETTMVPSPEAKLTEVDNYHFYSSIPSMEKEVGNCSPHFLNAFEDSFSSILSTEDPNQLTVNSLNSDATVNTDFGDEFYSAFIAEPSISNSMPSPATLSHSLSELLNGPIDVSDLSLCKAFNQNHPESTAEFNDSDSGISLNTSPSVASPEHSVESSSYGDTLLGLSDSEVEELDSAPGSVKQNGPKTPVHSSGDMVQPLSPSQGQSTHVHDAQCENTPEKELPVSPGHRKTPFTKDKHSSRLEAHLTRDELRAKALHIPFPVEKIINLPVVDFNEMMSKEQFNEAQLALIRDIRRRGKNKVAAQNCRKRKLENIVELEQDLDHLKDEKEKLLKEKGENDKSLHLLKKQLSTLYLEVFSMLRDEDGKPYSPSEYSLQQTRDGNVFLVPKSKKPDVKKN

A549 [3] = test: Induction of cell cycle arrest in human A549 cells assessed as accumulation of cells at G2/M phase at 10 uM incubated for 24 hrs by PI staining based flow cytometric analysis; type: functional
How it was run: (§1)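 A549 or H460 cells synchronized in low-serum medium 12 h, then inhibitor 24 h; propidium iodide staining, flow cytometry, univariate cell-cycle model (Watson pragmatic, G0/1 and G2/M peak constraints); % of total cells as mean ± SE, n = 2-3 independent experiments.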

[4] = Solubility of the compound in pH 7.4 PBS buffer; type: physicochemical
A549 [5] = test: Antiproliferative activity against human A549 cells assessed as inhibition of cell growth incubated for 72 hrs by MTT assay; type: functional; design: scale not given: the % may be the effect or the level left
How it was run: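 A549 human lung cancer cells exposed to a single 5 μmol L⁻¹ dose for 72 h; viability read by MTT assay.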

NCI-H460 [6] = test: Induction of cell cycle arrest in human NCI-H460 cells assessed as accumulation of cells at G2/M phase at 10 uM incubated for 24 hrs by PI staining based flow cytometric analysis; type: functional; how it was run: as §1
A549 [7] = test: Inhibition of cell migration in human A549 cells at 10 uM incubated for 24 hrs by DAPI staining based transwell migration assay relative to control; type: functional
How it was run: (§2)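 Transwell migration of A549 cells seeded in serum-free medium with DMSO vehicle or compound (1, 5, 10 μmol L⁻¹) in top chamber; bottom medium with compound and 5% FBS chemoattractant; 24 h, filters fixed, unmigrated cells removed, DAPI stain, 9 fields imaged per insert; two inserts per condition, n = 2-3; one- or two-way ANOVA vs vehicle.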

MCF7 [8] = test: Inhibition of NRF2/ARE (unknown origin) transfected in human MCF7 cells assessed as cellular activity measured before deprotection of compound preincubated with compound for 1 hrs followed by tBHQ addition and measured after 24 hrs by steady-glo luciferase assay relative to control; type: cell-based; details: time 25.0 hrs, dose or concentration not given here
A549 [9] = test: Induction of cell cycle arrest in human A549 cells assessed as accumulation of cells at G2/M phase at 3 uM incubated for 24 hrs by PI staining based flow cytometric analysis; type: functional; how it was run: as §1
A549 [10] = test: Inhibition of cell migration in human A549 cells at 5 uM incubated for 24 hrs by DAPI staining based transwell migration assay relative to control; type: functional; how it was run: as §2
NCI-H460 [11] = test: Induction of cell cycle arrest in human NCI-H460 cells assessed as accumulation of cells at G2/M phase at 3 uM incubated for 24 hrs by PI staining based flow cytometric analysis; type: functional; how it was run: as §1
[12] = molecular target: T1, Nuclear factor erythroid 2-related factor 2 (Homo sapiens); test: Inhibition of NRF2 signalling pathway in human A549 cells assessed as decrease in GCLM mRNA level at 5 to 10 uM incubated for 24 hrs by RT-PCR analysis; type: cell-based; details: dose 5-10 µM
How it was run: (§3)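 A549 cells incubated with compound 24 h; NQO1, GCLC, AKR1C2, GCLM mRNA by RT-PCR, normalized to GAPDH and DMSO vehicle; representative of 3 independent experiments.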

A549 [13] = test: Inhibition of cell migration in human A549 cells at 1 uM incubated for 24 hrs by DAPI staining based transwell migration assay; type: functional; how it was run: as §2
[14] = molecular target: T1, Nuclear factor erythroid 2-related factor 2 (Homo sapiens); test: Inhibition of NRF2 signalling pathway in human A549 cells assessed as decrease in AKR1C2 mRNA level at 5 to 10 uM incubated for 24 hrs by RT-PCR analysis; type: cell-based; details: dose 5-10 µM; how it was run: as §3
[15] = molecular target: T1, Nuclear factor erythroid 2-related factor 2 (Homo sapiens); test: Inhibition of NRF2 signalling pathway in human A549 cells assessed as decrease in GCLC mRNA level at 5 to 10 uM incubated for 24 hrs by RT-PCR analysis; type: cell-based; details: dose 5-10 µM; how it was run: as §3
NCI-H358 = test: Antiproliferative activity against human NCI-H358 cells assessed as reduction in cell viability incubated for 72 hrs by MTT assay; type: functional, cell-based; details: NCI-H358, 72 h
[16] = molecular target: T1, Nuclear factor erythroid 2-related factor 2 (Homo sapiens); test: Inhibition of NRF2 signalling pathway in human A549 cells assessed as decrease in NQO1 mRNA level at 5 to 10 uM incubated for 24 hrs by RT-PCR analysis; type: cell-based; details: dose 5-10 µM; how it was run: as §3
A549 [17] = test: Antiproliferative activity against human A549 cells assessed as reduction in cell viability incubated for 72 hrs by MTT assay; type: functional, cell-based; details: A549, 72 h
[18] = molecular target: T1, Nuclear factor erythroid 2-related factor 2 (Homo sapiens); test: Activation of Nrf2 (unknown origin) assessed as cellular activity measured before deprotection of compound; details: filed as activator

SMILES	inhibition (MCF7 [1])	Activity [2]	other results
CCc1ccnc(Nc2ncc(-c3ccccc3)cc2C#N)c1	42.3%		
N#Cc1c(-c2ccccc2)ccnc1Nc1ccccn1		-78.1%	
Cc1cc(Nc2ncc(-c3ccccc3)cc2C#N)nc(C)n1		-33.9%	
Cc1cc(Nc2nc(C)c(-c3ccccc3)cc2C#N)cc(C)c1C	37.2%		
Cc1cc(C)cc(Nc2ncc(-c3cccc(O[Si](C)(C)C(C)(C)C)c3)cc2C#N)c1	12.6%		
Cc1cc(C)cc(Nc2nc(C)ccc2C#N)c1	6.1%		
COc1cc(OC)cc(-c2cnc(Nc3cc(C)cc(C)c3)c(C#N)c2)c1		-23.3%	
Cc1cc(C)cc(Nc2ncc(-c3ccccc3)nc2C#N)c1		-7.8%	
CC(=O)N(c1cc(C)cc(C)c1)c1nc(C)c(-c2ccccc2)cc1C#N	12.5%		
Cc1cc(C)cc(Nc2nc(C)c(-c3ccccc3)cc2C#N)c1	54.6%		Activity (A549 [3]): Active; solubility [4]: 3 µM (≈ 0.94 µg/mL); Activity (A549 [5]): 9.8%; Activity (NCI-H460 [6]): Active; inhibition at 10 µM (A549 [7]): 65%
Cc1nc(Nc2cccc(CO)c2)c(C#N)cc1-c1ccccc1	16.7%		
Cc1nc(Nc2cccc(C(C)C)c2)c(C#N)cc1-c1ccccc1	55.2%		solubility [4]: 0.9 µM (≈ 0.295 µg/mL)
Cc1cc(Nc2nc(C)c(-c3ccccc3)cc2C#N)cc(C)c1Br	25.7%		
Cc1cc(C)cc(Oc2ncc(-c3ccccc3)cc2C#N)c1		-45.4%	
Cc1nc(Nc2cccc(I)c2)c(C#N)cc1-c1ccccc1	51.8%		Activity (A549 [5]): 26.6%
Cc1cc(C)cc(Nc2nc3ccccc3cc2C#N)c1	21.2%		
Cc1cc(C)cc(Nc2nccc(-c3ccccc3)c2C#N)c1	39%		
CC(C)(C)[Si](C)(C)OCc1ccnc(Nc2ncc(-c3ccccc3)cc2C#N)c1	43.3%		
Cc1cc(C)cc(Nc2nc3ncccc3cc2C#N)c1		-42.7%	
Cc1cc(C)cc(Nc2nc(C)c(C(C)C)cc2C#N)c1		-6.3%	
Cc1ccnc(Nc2nccc(-c3ccccc3)c2C#N)c1	35.4%		
Cc1cc(Br)cc(Nc2nc(C)c(-c3ccccc3)cc2C#N)c1	58.4%		Activity (A549 [5]): 35.3%

SMILES	inhibition (MCF7 [1])	Activity [2]	other results
Cc1nc(Nc2cccc(C(C)O)c2)c(C#N)cc1-c1ccccc1 (stereo not drawn)	5.2%		inhibition (MCF7 [8]): 26%
COc1ccnc(Nc2ncc(-c3ccccc3)cc2C#N)c1	39.7%		
N#Cc1cc(-c2ccccc2)cnc1Nc1cc(C(F)(F)F)ccn1	55.3%		
Cc1cc(C)cc(Nc2ncc(-c3ccc(Cl)cc3)cc2C#N)c1		-4.9%	
N#Cc1cc(-c2ccccc2)cnc1Nc1cc(C2CC2)ccn1		-23.6%	
Cc1nc(Nc2cc(Br)cc(Br)c2)c(C#N)cc1-c1ccccc1	7.7%		
Cc1cc(C)cc(Nc2ncc(-c3cccc(Cl)c3)cc2C#N)c1	18.2%		
COc1cc(Nc2ncc(-c3ccccc3)nc2C#N)cc(OC)c1		-66%	
Cc1cc(C)cc(Nc2nc(C)c(-c3ccccc3)cc2C(N)=O)c1		-18.1%	
Cc1cccc(Nc2ncc(-c3ccccc3)cc2C#N)n1		-13.8%	
Cc1ccc(-c2cnc(Nc3cc(C)cc(C)c3)c(C#N)c2)cc1		-29.6%	
Cc1cc(N)cc(Nc2nc3ccccc3cc2C#N)c1		-9.5%	
CCOC(=O)c1ccnc(Nc2ncc(-c3ccccc3)cc2C#N)c1		-0.1%	
Cc1ccnc(Nc2ncc(-c3ccccc3)cc2C#N)c1	46.7%		Activity (A549 [9]): Active; inhibition at 5 µM (A549 [10]): 72%; Activity (NCI-H460 [11]): Active; inhibition [12]: Active; inhibition (A549 [13]): inactive; inhibition [14]: Active; inhibition [15]: Active; IC50 (NCI-H358): 0.58 µM; solubility [4]: 209 µM (≈ 59.8 µg/mL); Activity (A549 [5]): 59.8%; inhibition [16]: Active; inhibition at 10 µM (A549 [7]): 79%; IC50 (A549 [17]): 0.61 µM
Cc1cc(C)cc(Nc2ncc(-c3ccccc3)cc2C#N)c1	38.4%		solubility [4]: 4 µM (≈ 1.2 µg/mL)
Cc1cc(C)cc(Nc2ncc(-c3ccccc3Cl)cc2C#N)c1	32.9%		
N#Cc1cc(-c2ccccc2)cnc1Nc1cnccn1	28.3%		
CCCc1nc(Nc2cc(C)cc(C)c2)c(C#N)cc1-c1ccccc1		-11.8%	
N#Cc1cc(-c2ccccc2)cnc1Nc1ccccn1	25.5%		
Cc1cc(C)cc(Nc2ncc(-c3ccncc3)cc2C#N)c1		-42.8%	
Cc1cncc(Nc2ncc(-c3ccccc3)cc2C#N)n1	13.2%		
Cc1cncc(Nc2ncc(-c3ccccc3)cc2C#N)c1	25.3%		

SMILES	inhibition (MCF7 [1])	Activity [2]	other results
Cc1cc(C)cc(Nc2nc(-c3ccccc3)ccc2C#N)c1	3.7%		
N#Cc1c(-c2ccccc2)ccnc1Nc1cc(Br)ccn1	7.5%		
N#Cc1c(-c2ccccc2)ccnc1Nc1cc(CO)ccn1		-31.8%	Activity [18]: -4.65%
Cc1cc(Nc2ncc(-c3ccccc3)cc2C#N)ccn1		-20.3%	
Cc1cc(C)cc(Nc2ncc(-c3cc(C)cc(C)c3)cc2C#N)c1	25.1%		
Cc1cc(C)nc(Nc2ncc(-c3ccccc3)cc2C#N)c1	20%		
Cc1cccc(Nc2nc(C)c(-c3ccccc3)cc2C#N)c1	40.9%		
Cc1cc(C)cc(Nc2ncc(-c3cc(Cl)cc(Cl)c3)cc2C#N)c1	2.9%		
Cc1cc(C)cc(N(C)c2nc(C)c(-c3ccccc3)cc2C#N)c1	21.9%		
Cc1cc(C)nc(Nc2ncc(-c3ccccc3)cc2C#N)n1	11.2%		
COc1ccnc(Nc2nccc(-c3ccccc3)c2C#N)c1		-4.5%	
Cc1cc(C)cc(Nc2ncc(-c3cccnc3)cc2C#N)c1		-8.7%	
COc1ccc(-c2cnc(Nc3cc(C)cc(C)c3)c(C#N)c2)cc1		-1.5%	
Cc1cc(C)cc(Cc2ncc(-c3ccccc3)cc2C#N)c1		-33.9%	
Cc1nc(Nc2cc(Cl)cc(Cl)c2)c(C#N)cc1-c1ccccc1	15.7%		
N#Cc1cc(-c2ccccc2)cnc1Nc1ccc(Cl)nn1		-131%	
Cc1cc(C)cc(Nc2nc(C)c(-c3cccc(Cl)c3)cc2C#N)c1	49.2%		
Cc1cc(Nc2ncc(-c3ccccc3)cc2C#N)cc(C)c1C		-32.3%	
Cc1ccc(C)c(Nc2nc(C)c(-c3ccccc3)cc2C#N)c1	51%		
Cc1nc(C)nc(Nc2ncc(-c3ccccc3)cc2C#N)n1	9.6%		
